Published values of several laboratories.
Lines come from different studies, so protocols differ.

C=CC(=O)NC1CCN(c2ncc3ncnc(Nc4ccc(Oc5ccc6c(c5)ncn6C)c(C)c4)c3n2)CC1  EC50 (LUDLU-1; cell growth or viability): 6210 nM
C=CC(=O)N1CCN(c2nc(=O)n(-c3c(C)ccnc3C(C)C)c3nc(-c4c(O)cccc4F)c(F)cc23)[C@@H](C)C1  IC50 (NCI-H358; cell growth or viability, ATP luminescence): 44.1 nM
COc1cc2nc(N3CCN(C(=O)C4COc5ccccc5O4)CC3)nc(N)c2cc1OC (stereo not shown)  IC50 (CNE-2; cell growth or viability, MTT; 48 h): 30700 nM
Cc1nn(-c2ccccc2)c2c1C(c1cncs1)N(C(=O)c1ccncc1)N2 (stereo not shown)  MIC (Cryptococcus neoformans; microbial growth; clinical isolate): 64 µg/mL
CC(C)=CCCC(C)=CC=O (mixture of isomers)  MFC (Cryptococcus neoformans; microbial killing, broth dilution; clinical isolate): 1600 µg/mL
COc1ccc(C2c3c(C)nn(-c4ccccc4)c3NN2C(=O)c2ccncc2)cc1 (stereo not shown)  MIC (Cryptococcus neoformans; microbial growth; clinical isolate): > 100 µg/mL
Nc1ccc(/C=C/C(=O)N2CCc3c(oc4c(-c5ccc(F)cc5)cc(-c5ccc(C(=O)N6CCC(F)(F)CC6)nn5)cc34)C2)cn1  IC50 (ASPC1; cell growth or viability, CCK-8; 72 h): 340 nM
Cc1nn(-c2ccccc2)c2c1C(c1ccc(O)cc1)N(C(=O)c1ccncc1)N2 (stereo not shown)  MIC (Cryptococcus neoformans; microbial growth; clinical isolate): > 100 µg/mL
Cc1c(C(=O)O)ccc2c3n(nc12)[C@@H]1[C@H](C3)N(CC2CC2)[C@@]2(C(=O)Nc3cc(Cl)ccc32)[C@H]1c1cccc(Cl)c1F  GI50 (SW982; cell growth or viability, resazurin): 0.34 nM
C[C@@H]1[C@H](O)[C@@H](C)/C=C/C=C/C=C/C=C/C=C/C=C/C=C/[C@H](O[C@@H]2O[C@H](C)[C@@H](O)[C@H](N)[C@@H]2O)C[C@@H]2O[C@](O)(C[C@@H](O)C[C@@H](O)[C@H](O)CC[C@@H](O)C[C@@H](O)CC(=O)O[C@H]1C)C[C@H](O)[C@H]2C(=O)O  MIC (Nakaseomyces glabratus; microbial growth, broth dilution; ATCC2001; 24 h): 4 µg/mL
O=C(O)c1cn(C2CC2)c2cc(N3CCNCC3)c(F)cc2c1=O  MIC (Bacillus subtilis; microbial growth; ATCC6051): 2 µM
Cc1nn(-c2ccccc2)c2c1C(c1ccco1)N(C(=O)c1ccncc1)N2 (stereo not shown)  MIC (Cryptococcus neoformans; microbial growth; clinical isolate): 2 µg/mL
C=C(F)C(=O)N1CCN(c2nc(OC[C@@H]3CCCN3C)nc3c2CCN(c2cccc4cccc(Cl)c24)C3)C[C@@H]1CC#N  IC50 (SW756; cell growth or viability, ATP luminescence): 888 nM
